ChEMBL document CHEMBL1151781, “Selectivity of inhibitors of endocannabinoid biosynthesis evaluated by activity-based protein profiling” (Bioorg Med Chem Lett, 2008)
The source made the active and inactive calls. The calls are words filed in the database; no cut-off is given here.

Legend:
[1] = biological target: Monoglyceride lipase (Mus musculus) (UniProt O35678); test: Inhibition of MAGL in mouse brain at 0.01 to 100 uM treated for 30 mins by SDS-PAGE using rhodamine-tagged FP probe; format: tissue-based
In short: (§1)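 Mouse brain membrane proteome preincubated with inhibitor across 0.01-100 μM for 30 min. A rhodamine-tagged fluorophosphonate probe (FP-Rh) was then added for 60 min. Samples were resolved by SDS-PAGE, and probe labeling of each hydrolase band was read by in-gel fluorescence scanning.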

[2] = biological target: T1, Fatty-acid amide hydrolase 1 (Mus musculus) (UniProt O08914); test: Inhibition of FAAH in mouse brain at 0.01 to 100 uM treated for 30 mins by SDS-PAGE using rhodamine-tagged FP probe; format: tissue-based; in short: as §1
T1 sequence (whole entry): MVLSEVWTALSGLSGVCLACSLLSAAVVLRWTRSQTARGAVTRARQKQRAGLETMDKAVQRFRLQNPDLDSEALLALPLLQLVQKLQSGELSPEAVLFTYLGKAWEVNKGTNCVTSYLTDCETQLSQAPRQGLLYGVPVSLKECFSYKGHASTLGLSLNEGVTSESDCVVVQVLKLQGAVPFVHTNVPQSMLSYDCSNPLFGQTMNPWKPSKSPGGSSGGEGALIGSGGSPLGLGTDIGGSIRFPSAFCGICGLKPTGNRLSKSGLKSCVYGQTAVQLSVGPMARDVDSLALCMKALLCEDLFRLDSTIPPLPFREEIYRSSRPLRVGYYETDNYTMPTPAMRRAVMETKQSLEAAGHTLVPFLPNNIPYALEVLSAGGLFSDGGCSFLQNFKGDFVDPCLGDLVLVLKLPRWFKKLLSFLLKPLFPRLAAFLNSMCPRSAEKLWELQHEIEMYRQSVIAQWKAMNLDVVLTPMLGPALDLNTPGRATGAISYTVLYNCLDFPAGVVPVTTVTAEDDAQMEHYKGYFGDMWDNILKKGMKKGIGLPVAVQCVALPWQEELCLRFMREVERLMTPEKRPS

[3] = biological target: T2, Diacylglycerol lipase-beta (Mus musculus) (UniProt Q91WC9); test: Inhibition of DAGLbeta in mouse brain assessed as >15 average spectral count at 5 uM treated for 30 mins by ABPP-MudPIT assay; format: tissue-based
T2 sequence (whole entry): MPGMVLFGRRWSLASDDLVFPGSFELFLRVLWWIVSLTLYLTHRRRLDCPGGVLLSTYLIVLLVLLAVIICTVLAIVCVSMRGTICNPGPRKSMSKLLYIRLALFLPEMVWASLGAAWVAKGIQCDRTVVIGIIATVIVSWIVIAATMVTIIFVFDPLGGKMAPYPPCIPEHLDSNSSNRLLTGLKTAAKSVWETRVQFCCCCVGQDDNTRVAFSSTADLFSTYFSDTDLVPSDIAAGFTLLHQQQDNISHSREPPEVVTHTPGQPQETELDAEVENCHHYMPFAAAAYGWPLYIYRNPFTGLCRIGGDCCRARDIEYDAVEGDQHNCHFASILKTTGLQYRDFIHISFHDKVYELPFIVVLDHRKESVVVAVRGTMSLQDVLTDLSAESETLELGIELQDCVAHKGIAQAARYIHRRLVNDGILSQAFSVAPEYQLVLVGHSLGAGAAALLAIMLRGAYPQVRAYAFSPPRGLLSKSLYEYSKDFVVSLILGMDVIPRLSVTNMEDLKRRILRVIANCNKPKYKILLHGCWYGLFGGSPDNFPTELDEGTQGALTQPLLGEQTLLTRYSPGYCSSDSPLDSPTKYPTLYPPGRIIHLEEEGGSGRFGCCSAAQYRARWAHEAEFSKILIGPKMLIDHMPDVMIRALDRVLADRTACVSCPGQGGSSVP

[4] = biological target: Neutral cholesterol ester hydrolase 1 (Homo sapiens, UniProt Q6PIU2); test: Inhibition of recombinant KIAA1363 transfected in HEK293T cells by SDS-PAGE using rhodamine-tagged FP probe; format: cell-based, HEK-293T
In short: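 HEK293T cells were transfected with cDNA for the target hydrolase. The transfected proteome was treated with inhibitor across 0.01-100 μM, then labeled with rhodamine-tagged fluorophosphonate probe (FP-Rh). Loss of probe labeling was read to give IC50. Values are means ± standard errors of three independent experiments.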

[5] = biological target: T3, Diacylglycerol lipase-alpha (Mus musculus) (UniProt Q6WQJ1); test: Inhibition of DAGLalpha in mouse brain assessed as >15 average spectral count at 5 uM treated for 30 mins by ABPP-MudPIT assay; format: tissue-based
T3 sequence (whole entry): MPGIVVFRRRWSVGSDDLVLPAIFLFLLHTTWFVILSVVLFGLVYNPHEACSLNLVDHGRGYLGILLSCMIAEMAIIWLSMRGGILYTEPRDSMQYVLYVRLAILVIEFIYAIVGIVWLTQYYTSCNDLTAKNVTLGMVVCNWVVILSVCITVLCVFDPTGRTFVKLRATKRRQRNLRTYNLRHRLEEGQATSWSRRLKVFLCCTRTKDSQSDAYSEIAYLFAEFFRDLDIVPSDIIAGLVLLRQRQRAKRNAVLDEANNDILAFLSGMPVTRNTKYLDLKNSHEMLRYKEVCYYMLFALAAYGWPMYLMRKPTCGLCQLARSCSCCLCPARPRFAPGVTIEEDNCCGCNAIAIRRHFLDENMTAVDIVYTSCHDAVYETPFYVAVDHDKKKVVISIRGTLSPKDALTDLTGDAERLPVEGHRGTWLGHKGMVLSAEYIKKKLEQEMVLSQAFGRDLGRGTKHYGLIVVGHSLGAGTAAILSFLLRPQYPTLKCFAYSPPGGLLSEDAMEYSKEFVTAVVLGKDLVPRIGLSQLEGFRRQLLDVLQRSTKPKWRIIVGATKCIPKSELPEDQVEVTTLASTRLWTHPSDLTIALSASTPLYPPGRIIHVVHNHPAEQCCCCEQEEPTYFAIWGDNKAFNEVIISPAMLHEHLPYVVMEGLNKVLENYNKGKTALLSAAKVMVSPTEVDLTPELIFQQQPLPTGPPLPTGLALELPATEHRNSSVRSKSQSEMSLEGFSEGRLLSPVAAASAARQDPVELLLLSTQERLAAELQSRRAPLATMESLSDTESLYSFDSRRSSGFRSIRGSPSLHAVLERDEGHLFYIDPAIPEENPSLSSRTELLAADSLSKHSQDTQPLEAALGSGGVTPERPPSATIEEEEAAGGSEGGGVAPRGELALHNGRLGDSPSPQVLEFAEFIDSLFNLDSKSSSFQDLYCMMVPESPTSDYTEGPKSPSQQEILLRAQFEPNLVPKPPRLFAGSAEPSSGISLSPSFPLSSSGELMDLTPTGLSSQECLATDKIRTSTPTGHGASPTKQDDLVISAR

[6] = biological target: Monoacylglycerol lipase ABHD6 (Mus musculus) (UniProt Q8R2Y0); test: Inhibition of ABHD6 in mouse brain at 0.01 to 100 uM treated for 30 mins by SDS-PAGE using rhodamine-tagged FP probe; format: tissue-based; in short: as §1
Monoacylglycerol lipase ABHD6 (Mus musculus), sequence (Q8R2Y0 whole entry): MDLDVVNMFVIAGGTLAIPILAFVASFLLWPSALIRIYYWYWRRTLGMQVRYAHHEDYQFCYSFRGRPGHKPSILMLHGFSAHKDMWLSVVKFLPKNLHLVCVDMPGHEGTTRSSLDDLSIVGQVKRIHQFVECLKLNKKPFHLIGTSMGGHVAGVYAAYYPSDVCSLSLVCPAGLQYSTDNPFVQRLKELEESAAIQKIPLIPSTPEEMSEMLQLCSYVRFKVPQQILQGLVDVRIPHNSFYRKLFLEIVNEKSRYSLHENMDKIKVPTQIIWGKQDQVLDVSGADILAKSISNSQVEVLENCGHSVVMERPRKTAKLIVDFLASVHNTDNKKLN

Monoglyceride lipase (Mus musculus), sequence (O35678 whole entry): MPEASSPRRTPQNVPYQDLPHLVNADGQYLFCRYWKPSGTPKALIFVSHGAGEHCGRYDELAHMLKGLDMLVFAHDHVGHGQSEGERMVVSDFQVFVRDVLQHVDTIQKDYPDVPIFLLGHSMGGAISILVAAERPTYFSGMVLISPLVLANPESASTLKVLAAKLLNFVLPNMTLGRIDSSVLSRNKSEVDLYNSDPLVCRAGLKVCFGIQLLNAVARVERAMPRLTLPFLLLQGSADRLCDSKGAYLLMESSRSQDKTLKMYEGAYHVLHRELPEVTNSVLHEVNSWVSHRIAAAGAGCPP
Neutral cholesterol ester hydrolase 1, sequence (Q6PIU2 whole entry): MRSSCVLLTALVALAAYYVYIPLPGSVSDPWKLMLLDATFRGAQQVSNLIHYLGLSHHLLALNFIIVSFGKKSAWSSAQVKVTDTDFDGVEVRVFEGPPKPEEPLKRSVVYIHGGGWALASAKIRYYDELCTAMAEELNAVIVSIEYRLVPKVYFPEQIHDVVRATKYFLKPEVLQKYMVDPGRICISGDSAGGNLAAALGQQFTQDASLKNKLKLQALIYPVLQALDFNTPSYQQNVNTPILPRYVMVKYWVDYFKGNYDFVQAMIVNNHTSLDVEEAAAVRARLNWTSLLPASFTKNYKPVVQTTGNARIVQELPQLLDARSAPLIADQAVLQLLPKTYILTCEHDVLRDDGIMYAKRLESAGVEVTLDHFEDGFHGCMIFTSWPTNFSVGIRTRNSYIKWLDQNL

O=C(NCCCCCCNC(=O)ON=C1CCCCC1)ON=C1CCCCC1
Activity [1]: Active
Activity [2]: Active
Activity [3]: inactive
IC50 [4]: 10 µM
Activity [5]: inactive
Activity [6]: Active

CCCCCCCCCCC[C@@H](C[C@@H]1OC(=O)[C@H]1CCCCCC)OC(=O)[C@H](CC(C)C)NC=O [ORLISTAT]
Activity [1]: Active
Activity [2]: Active
Activity [3]: inactive
IC50 [4]: > 100 µM
Activity [5]: inactive
Activity [6]: Active
